Results on 14 compounds are retold here after ChEMBL document CHEMBL1122954, “Synthesis and antiallergic activity of some quinolinones and imidazoquinolinones” (1985).

Holding throughout (type): functional
For assay [1], the system named is Rattus norvegicus. Description: Antiallergic activity by rat passive cutaneous anaphylaxis (PCA) assay when administered perorally at dose 100 mg/kg. The following applies: route oral.
Assay [2] concerns Rattus norvegicus. The experiment in a line: Percentage normal weight gain when dosed at 200 mg/kg on day one of the 2-week study in rat. In short, it runs like this:
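Male Sprague-Dawley rats, fasted 16 h, given a single oral dose in 0.1% Methocel; controls got vehicle. Groups of 8–10, weighed daily at about the same time over 2 weeks. Gain over the first 4 days compared with expected gain from standard growth charts for age and strain. Mean % of normal weight gain ± standard error.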

Assay [3] relates to Rattus norvegicus. Description: Antiallergic activity determined by rat passive cutaneous anaphylaxis (PCA) assay when administered intraperitoneally at dose 60 mg/kg. Particulars: route intraperitoneal.

For `CCOC(=O)c1cnc2c([N+](=O)[O-])cccc2c1O`, the Activity with Rattus norvegicus [1] is recorded as -2; with Rattus norvegicus [3] it was 13. Also, in the assay on Rattus norvegicus [2], the Normal weight gain came to 106%.

Take `CCOC(=O)c1cnc2c(NC=O)cccc2c1O`: the Activity in the assay with Rattus norvegicus [1] was 76; in the assay with Rattus norvegicus [3], 67. For the same compound, the Normal weight gain with Rattus norvegicus [2] is -26%.

As for `CCOC(=O)c1cn2cnc3cc(C)cc(c1=O)c32`, the Activity in the assay with Rattus norvegicus [1] was 70; in the assay with Rattus norvegicus [3], 3.

As for `COC(=O)c1cc(=O)c2cccc3ncn1c32`, the values for the Activity with Rattus norvegicus [1] and with Rattus norvegicus [3] were 1 and 16, respectively. Further, the Normal weight gain in the assay on Rattus norvegicus [2] amounted to 68%.

As to `O=CNc1cccc2c(O)cc(C(=O)O)nc12`, the Activity with Rattus norvegicus [1] is 16; with Rattus norvegicus [3], 91.

In the case of `CCOC(=O)c1cn2cnc3cccc(c1=O)c32`, the Activity in the assay on Rattus norvegicus [1] worked out at 70; in the assay on Rattus norvegicus [3], 100. The Normal weight gain in the assay on Rattus norvegicus [2] is given as -6%.

As for `O=C([O-])c1cc(=O)c2c(OCC(O)COc3cccc4oc(C(=O)[O-])cc(=O)c34)cccc2o1.[Na+].[Na+]` [CROMOLYN SODIUM], the figures for the Activity in the assay on Rattus norvegicus [1] and in the assay on Rattus norvegicus [3] were 2 and 100, respectively.

As to `COC(=O)c1cc(O)c2cccc(N)c2n1`, the Activity in the assay with Rattus norvegicus [1] was found to be 3; in the assay with Rattus norvegicus [3] it was 10. The Normal weight gain with Rattus norvegicus [2] is 100%.

Regarding `COC(=O)c1cc(O)c2cccc([N+](=O)[O-])c2n1`, the figures for the Activity in the assay with Rattus norvegicus [1] and in the assay on Rattus norvegicus [3] were 8 and 66, respectively. Moreover, the Normal weight gain in the assay with Rattus norvegicus [2] is on record as 104%.

For `CCOC(=O)c1cnc2c(N)cccc2c1O`, in the assay on Rattus norvegicus [2], the Normal weight gain turned out to be 86%. The compound further displayed an Activity in the assay on Rattus norvegicus [3] of 19.

`CCOC(=O)c1cnc2c(N)cc(C)cc2c1O`: the Activity in the assay with Rattus norvegicus [3] is given as -2.

As for `CCO/C(C)=N/c1cccc2c(O)cc(C(=O)OC)nc12`, the Activity in the assay with Rattus norvegicus [3] is 24.

For the compound `CCOC(=O)c1cn2c(C)nc3cccc(c1=O)c32`, the Activity was 83 in the assay with Rattus norvegicus [1] and 95 in the assay on Rattus norvegicus [3]. The Normal weight gain in the assay with Rattus norvegicus [2] was -49%.

`O=CNc1cccc2c(O)c(C(=O)O)cnc12`: the Activity in the assay on Rattus norvegicus [1] is on record as 0; with Rattus norvegicus [3] it was 62.
